Laboratory results as given in ChEMBL document CHEMBL1629474, “Massive screening yields novel and selective Trypanosoma cruzi triosephosphate isomerase dimer-interface-irreversible inhibitors with anti-trypanosomal activity” (Eur J Med Chem, 2010).
The source made the active and inactive calls. How the calls were made is not given here.

Legend:
Trypanosoma cruzi [1] = assay: Antiparasitic activity against Trypanosoma cruzi T2 epimastigotes assessed as growth inhibition at 25 uM after 5 days; type: functional; conditions: for inhibition of growth at 25 µM: T2, 120 h, read-out: GI
Outline: (§1)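 Late-log epimastigotes were grown axenically at 28 °C in BHI-tryptose with 5% fetal calf serum and seeded at 2×10^6/mL in medium containing compound (DMSO stock; final DMSO ≤1%, 1% DMSO control). Growth was read as A590 at day 0 and day 5. Inhibition = {1 − [(Ap − A0p)/(Ac − A0c)]} × 100. Means of two experiments.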

Trypanosoma cruzi [2] = assay: Antiparasitic activity against Trypanosoma cruzi T2 epimastigotes assessed as growth inhibition; type: functional; conditions: read-out: ID50 (the source's name)
Outline: (§2)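 Epimastigotes were cultured at 28 °C in BHI-tryptose plus 5% fetal calf serum and seeded at 2×10^6/mL with increasing compound concentrations (from DMSO stock; final DMSO ≤1%). Growth was followed as A590 against untreated controls. ID50 was the concentration halving absorbance relative to controls. Means of two experiments.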

[3] = target: Triosephosphate isomerase, glycosomal (Trypanosoma cruzi) (UniProt P52270); assay: Inhibition of Trypanosoma cruzi triosephosphate isomerase at 400 uM after 2 hrs
Triosephosphate isomerase, glycosomal (Trypanosoma cruzi), sequence (P52270 whole entry): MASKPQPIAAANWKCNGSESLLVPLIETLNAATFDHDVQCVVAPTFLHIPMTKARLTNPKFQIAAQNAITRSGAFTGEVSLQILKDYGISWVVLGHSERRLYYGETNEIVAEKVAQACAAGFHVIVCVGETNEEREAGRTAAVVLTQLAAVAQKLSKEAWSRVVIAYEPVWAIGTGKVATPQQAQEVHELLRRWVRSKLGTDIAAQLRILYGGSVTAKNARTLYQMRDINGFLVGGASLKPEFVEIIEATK
Outline: (§3)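 Recombinant E. coli-expressed enzyme, dialyzed into 100 mM triethanolamine/10 mM EDTA pH 7.4, was incubated with compound (DMSO stock) in 100 mM triethanolamine, 10 mM EDTA, pH 7.4, 10% DMSO at 36 °C for 2 h. An aliquot was then assayed for activity (glyceraldehyde 3-phosphate to dihydroxyacetone phosphate, α-glycerol phosphate dehydrogenase-coupled) with 5 ng enzyme. Irreversible inhibition was scored as loss of activity; means of two experiments.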

[4] = Selectivity for Trypanosoma cruzi triosephosphate isomerase over human triosephosphate isomerase
[5] = target: Triosephosphate isomerase, glycosomal (Trypanosoma cruzi) (UniProt P52270); assay: Inhibition of Trypanosoma cruzi triosephosphate isomerase at 100 uM after 2 hrs; outline: as §3
Trypanosoma cruzi [6] = assay: Antiparasitic activity against Trypanosoma cruzi CLB epimastigotes assessed as growth inhibition at 25 uM after 5 days; type: functional; conditions: 120 h, read-out: GI; outline: as §1
Trypanosoma cruzi [7] = assay: Antiparasitic activity against Trypanosoma cruzi CLB epimastigotes assessed as growth inhibition; type: functional; conditions: read-out: ID50 (the source's name); outline: as §2
[8] = target: Triosephosphate isomerase, glycosomal (Trypanosoma cruzi, UniProt P52270); assay: Inhibition of Trypanosoma cruzi triosephosphate isomerase after 2 hrs; outline: as §3
Triosephosphate isomerase, glycosomal, sequence (P52270 whole entry): as above

[9] = target: Triosephosphate isomerase (Homo sapiens) (UniProt P60174); assay: Inhibition of human triosephosphate isomerase at 100 uM after 2 hrs; outline: as §3
Triosephosphate isomerase (Homo sapiens), sequence (P60174 whole entry): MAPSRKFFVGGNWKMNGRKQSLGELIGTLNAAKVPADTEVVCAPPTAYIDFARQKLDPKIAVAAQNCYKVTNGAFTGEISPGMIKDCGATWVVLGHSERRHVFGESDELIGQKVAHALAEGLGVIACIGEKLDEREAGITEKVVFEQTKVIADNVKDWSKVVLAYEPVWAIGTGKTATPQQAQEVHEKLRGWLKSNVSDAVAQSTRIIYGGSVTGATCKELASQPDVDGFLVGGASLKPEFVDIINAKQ

Trypanosoma cruzi [10] = assay: Antiparasitic activity against Trypanosoma cruzi Y epimastigotes assessed as growth inhibition at 25 uM after 5 days; type: functional; conditions: 120 h, read-out: GI; outline: as §1
Trypanosoma cruzi [11] = assay: Antiparasitic activity against Trypanosoma cruzi Y epimastigotes assessed as growth inhibition; type: functional; conditions: read-out: ID50 (the source's name); outline: as §2

| SMILES | IC50 (Trypanosoma cruzi [2]) | inhibition [3] | Ratio [4] | inhibition [5] | IC50 (Trypanosoma cruzi [7]) | IC50 [8] | inhibition [9] | IC50 (Trypanosoma cruzi [11]) | Activity (Trypanosoma cruzi [1]) | inhibition of growth at 25 µM (Trypanosoma cruzi [1]) | inhibition of growth at 25 µM (Trypanosoma cruzi [6]) | inhibition of growth at 25 µM (Trypanosoma cruzi [10]) |
| --- | --- | --- | --- | --- | --- | --- | --- | --- | --- | --- | --- | --- |
| O=C(Cn1ccnc1[N+](=O)[O-])NCc1ccccc1 [BENZNIDAZOLE] | 7.4 µM | 18% | > 4 |  |  |  |  |  | Active |  |  |  |
| C/C(=C\c1ccc2c(c1)OCO2)[N+](=O)[O-] | 5.1 µM | 74% | > 4 | 55% |  |  |  |  |  | 100% |  |  |
| O=C1C(=Cc2ccc([N+](=O)[O-])cc2)C(=O)N(Cc2ccccc2)S(=O)(=O)N1Cc1ccccc1 |  | 74% | > 4 | 28% |  |  |  |  | Active |  |  |  |
| C/C(=C\c1ccc(Br)cc1)[N+](=O)[O-] |  | 95% | > 4 | 0% |  |  |  |  | Active |  |  |  |
| O=C(N/N=C/c1ccc([N+](=O)[O-])o1)Nc1cccc2ccccc12 |  | 82% | > 4 | 20% |  |  |  |  | Active |  |  |  |
| c1ccc(-c2nsc(-c3ccccc3)n2)cc1 | 25 µM | 74% | > 4 | 45% |  |  |  |  |  | 50% |  |  |
| O=c1oc(-c2ccccc2)ns1 | 22 µM | 96% | > 4 | 81% |  | 10 µM | 0% |  |  | 59% |  |  |
| O=[N+]([O-])c1ccc(/C=C/C=N/NC(=S)Nc2ccccc2)o1 |  | 100% | > 4 | 75% |  |  |  |  | Active |  |  |  |
| [O-][n+]1onc2ccc(/C=C/c3ccc4c(c3)OCO4)cc21 |  | 70% | > 4 | 21% |  |  |  |  | Active |  |  |  |
| COc1ccc(CCNC(=O)N/N=C/c2ccc([N+](=O)[O-])o2)cc1OC |  | 100% | > 4 | 76% |  |  |  |  | Active |  |  |  |
| [O-][n+]1onc2ccc(/C=N/N=C/c3cc(Br)ccc3O)cc21 |  | 100% | > 4 | 0% |  |  |  |  | Active |  |  |  |
| [O-][n+]1onc2ccc(/C=C/c3cccs3)cc21 |  | 73% | > 4 | 27% |  |  |  |  | Active |  |  |  |
| Cc1ccc(-c2nsc(=O)[nH]2)cc1 | > 25 µM | 95% |  | 98% |  | 3.5 µM | 59% |  |  | 0% |  |  |
| Cc1ccc(-c2nsc(S(=O)(=O)c3ccc(C)cc3)n2)cc1 | 5 µM | 78% | > 4 | 57% |  |  |  |  |  | 100% |  |  |
| O=C1C(=Cc2ccc([N+](=O)[O-])s2)C(=O)N(CCc2ccccc2)S(=O)(=O)N1CCc1ccccc1 |  | 82% | > 4 | 68% |  |  |  |  | Active |  |  |  |
| O=C(N/N=C/C=C/c1ccc([N+](=O)[O-])o1)Nc1ccc2ccccc2c1 |  | 100% | > 4 | 47% |  |  |  |  | Active |  |  |  |
| NC(=S)N/N=C/c1ccc([N+](=O)[O-])o1 |  | 85% | > 4 | 57% |  |  |  |  | Active |  |  |  |
| CCCCCCN1C(=O)C(=Cc2ccc([N+](=O)[O-])cc2)C(=O)N(CCCCCC)S1(=O)=O |  | 98% | > 4 | 26% |  |  |  |  | Active |  |  |  |

Second part, led by results:

| IC50 (Trypanosoma cruzi [2]) | inhibition [3] | Ratio [4] | inhibition [5] | IC50 (Trypanosoma cruzi [7]) | IC50 [8] | inhibition [9] | IC50 (Trypanosoma cruzi [11]) | SMILES | Activity (Trypanosoma cruzi [1]) | inhibition of growth at 25 µM (Trypanosoma cruzi [1]) | inhibition of growth at 25 µM (Trypanosoma cruzi [6]) | inhibition of growth at 25 µM (Trypanosoma cruzi [10]) |
| --- | --- | --- | --- | --- | --- | --- | --- | --- | --- | --- | --- | --- |
|  | 92% | > 4 | 0% |  |  |  |  | Cc1c(CNc2ccc3ccccc3c2)no[n+]1[O-] | Active |  |  |  |
|  | 71% | > 4 | 82% |  |  |  |  | O=[N+]([O-])c1ccc(C=Cc2ccc3no[n+]([O-])c3c2)s1 | Active |  |  |  |
|  | 77% | > 4 | 8% | 4.7 µM |  |  |  | O/N=C1C=CC(/C=C/c2ccccc2)=CC/1=N/O | Active |  | 100% |  |
|  | 73% | > 4 | 25% | 5 µM |  |  |  | O/N=C1/C=CC(C=Cc2ccc(Cl)cc2)=C/C1=N/O | Active |  | 100% |  |
|  | 77% | > 4 | 84% |  |  |  |  | O=C1C(=Cc2ccc([N+](=O)[O-])s2)C(=O)N(Cc2ccccc2)S(=O)(=O)N1Cc1ccccc1 | Active |  |  |  |
| 25 µM | 85% | > 4 | 49% |  |  |  |  | CC1=CC(=N/O)/C(=N\O)C=C1 |  | 50% |  |  |
| > 25 µM | 72% | > 4 | 45% |  |  |  |  | [O-][n+]1onc(-c2ccccc2)c1CNc1cccc2ccccc12 |  | 24.7% |  |  |
|  | 100% | > 4 | 32% |  |  |  |  | O=C(N/N=C/c1ccc([N+](=O)[O-])o1)Nc1ccc2ccccc2c1 | Active |  |  |  |
|  | 80% | > 4 | 13% |  |  |  |  | [O-][n+]1onc2ccc(/C=C/c3ccc4nonc4c3)cc21 | Active |  |  |  |
|  | 85% | > 4 | 58% |  |  |  |  | O=C1C(=Cc2ccc([N+](=O)[O-])cc2)C(=O)N(CCc2ccccc2)S(=O)(=O)N1CCc1ccccc1 | Active |  |  |  |
| > 25 µM | 87% | > 4 | 56% |  |  |  |  | Cc1c(/C=N/NC(N)=S)no[n+]1[O-] |  | 24.7% |  |  |
| > 25 µM | 83% | > 4 | 52% |  |  |  |  | O=c1cc(-c2ccccc2)oc2ccccc12 [FLAVONE] |  | 19.1% |  |  |
| 50 µM | 100% | > 4 | 99% |  | 20 µM |  |  | NC1=NS(=O)(=O)N=C(N)C1=Cc1ccc([N+](=O)[O-])o1 |  | 22.2% |  |  |
|  | 100% | > 4 | 25% |  |  |  |  | O=[N+]([O-])c1ccc(/C=N/NC(=S)Nc2ccccc2)s1 | Active |  |  |  |
| 2.9 µM | 84% | > 4 | 73% | 2 µM | 26 µM | 0% | 5.5 µM | [O-][n+]1c2ccc(O)cc2[n+]([O-])c2cc(Cl)c(Cl)cc21 |  | 100% | 100% | 100% |
|  | 88% | > 4 | 47% |  |  |  |  | [O-][n+]1onc2ccc(/C=C/Sc3ccc(F)cc3)cc21 | Active |  |  |  |
| 50 µM | 82% | > 4 | 82% |  | 13 µM | 0% |  | O=C1C(=Cc2ccc([N+](=O)[O-])o2)C(=O)N(Cc2ccccc2)S(=O)(=O)N1Cc1ccccc1 |  | 20.8% |  |  |
|  | 82% | > 4 | 36% |  |  |  |  | NC(=O)N/N=C/c1ccc(OCc2ccc3no[n+]([O-])c3c2)cc1 | Active |  |  |  |
| > 25 µM | 95% | > 4 | 53% |  |  |  |  | C/C(=C\c1cccs1)[N+](=O)[O-] |  | 14.6% |  |  |
| > 25 µM | 87% | > 4 | 69% |  |  |  |  | CCOC(=O)c1nc(-c2ccccc2)ns1 |  | 25% |  |  |
